Assay results reported in ChEMBL document CHEMBL2157949 (J Med Chem, 2012).

Tests used:
[1] = Growth inhibition of Chinese hamster PC43-10 cells expressing reduced folate carrier incubated for 96 hrs by CellTiter-blue cell viability assay; assay type: functional, cell-based; conditions: Cricetulus griseus, PC43-10, 96 h
R2 [2] = assay: Growth inhibition of Chinese hamster R2 cells deficient in reduced folate carrier and human folate receptor alpha incubated for 96 hrs by CellTiter-blue cell viability assay; assay type: cell-based, Cricetulus griseus; conditions: R2, 96 h
[3] = Growth inhibition of Chinese hamster RT16 cells expressing human folate receptor alpha incubated for 96 hrs by CellTiter-blue cell viability assay; assay type: functional, cell-based; conditions: Cricetulus griseus, RT16, 96 h
[4] = Growth inhibition of Chinese hamster RT16 cells expressing human folate receptor alpha incubated for 96 hrs in presence of folic acid by CellTiter-blue cell viability assay; assay type: functional, cell-based; conditions: Cricetulus griseus, RT16, 96 h
R2 [5] = assay: Growth inhibition of Chinese hamster R2 cells expressing human PCFT incubated for 96 hrs by CellTiter-blue cell viability assay; assay type: functional, cell-based, Cricetulus griseus; conditions: R2, 96 h
Outline: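 R2/hPCFT4 CHO cells maintained beforehand in folate-free RPMI 1640 with dialyzed FBS, 25 nM LCV and G418. Assay: ~2500–5000 cells/well in folate-free RPMI 1640 (pH 7.2) with 25 nM LCV, 10% dialyzed FBS, antibiotics and L-glutamine, over a range of drug concentrations.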

KB [6] = assay: Growth inhibition of human KB cells endogenously expressing RFC/FRalpha/PCFT incubated for 96 hrs by CellTiter-blue cell viability assay; assay type: functional, cell-based
KB [7] = assay: Growth inhibition of human KB cells endogenously expressing RFC/FRalpha/PCFT in presence of folic acid incubated for 96 hrs by CellTiter-blue cell viability assay; assay type: functional, cell-based
IGROV-1 [8] = assay: Growth inhibition of human IGROV1 cells endogenously expressing RFC/FRalpha/PCFT incubated for 96 hrs by CellTiter-blue cell viability assay; assay type: functional, cell-based; conditions: IGROV-1, 96 h
IGROV-1 [9] = assay: Growth inhibition of human IGROV1 cells endogenously expressing RFC/FRalpha/PCFT in presence of folic acid incubated for 96 hrs by CellTiter-blue cell viability assay; assay type: functional, cell-based; conditions: IGROV-1, 96 h
R2 [10] = assay: Growth inhibition of Chinese hamster R2 cells expressing empty vector control incubated for 96 hrs by CellTiter-blue cell viability assay; conditions: Cricetulus griseus, R2, 96 h
KB [11] = assay: Inhibition of colony formation of human KB cells endogenously expressing RFC/FRalpha/PCFT incubated for 14 days by methylene blue staining based clonogenicty assay; assay type: functional, cell-based; conditions: 336 h
KB [12] = assay: Growth inhibition of human KB cells endogenously expressing RFC/FRalpha/PCFT in presence of 50 nM leucovorin incubated for 96 hrs by CellTiter-blue cell viability assay; assay type: functional, cell-based
Outline: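 KB cells in complete folate-free RPMI 1640 with 10% dialyzed FBS and LCV at 50 nM (versus the standard 2 nM), exposed to a range of antifolate concentrations for up to 96 h. Cell density read by CellTiter-blue fluorescence and normalized to drug-free cells. Representative data from experiments run in duplicate.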

[13] = target: Folate receptor alpha (Homo sapiens) (UniProt P15328); assay type: cell-based; conditions: CHO
Folate receptor alpha (Homo sapiens), sequence (P15328 25-234 limits assumed): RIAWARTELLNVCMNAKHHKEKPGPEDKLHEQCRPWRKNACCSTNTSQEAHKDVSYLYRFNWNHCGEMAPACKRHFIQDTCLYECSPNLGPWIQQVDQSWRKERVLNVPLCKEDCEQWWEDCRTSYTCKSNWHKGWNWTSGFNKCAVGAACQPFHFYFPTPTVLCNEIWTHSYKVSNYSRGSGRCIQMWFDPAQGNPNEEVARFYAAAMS

[14] = target: T1, Trifunctional purine biosynthetic protein adenosine-3 (Homo sapiens, UniProt P22102); assay: Inhibition of GARFTase in human IGROV1 cells assessed as reduction in [14C]glycine incorporation into [14C]formyl GAR incubated for 15 hrs in complete folate free RPMI medium in presence of 2 nM leucovorin; assay type: cell-based, IGROV-1
T1 sequence (P22102 whole entry): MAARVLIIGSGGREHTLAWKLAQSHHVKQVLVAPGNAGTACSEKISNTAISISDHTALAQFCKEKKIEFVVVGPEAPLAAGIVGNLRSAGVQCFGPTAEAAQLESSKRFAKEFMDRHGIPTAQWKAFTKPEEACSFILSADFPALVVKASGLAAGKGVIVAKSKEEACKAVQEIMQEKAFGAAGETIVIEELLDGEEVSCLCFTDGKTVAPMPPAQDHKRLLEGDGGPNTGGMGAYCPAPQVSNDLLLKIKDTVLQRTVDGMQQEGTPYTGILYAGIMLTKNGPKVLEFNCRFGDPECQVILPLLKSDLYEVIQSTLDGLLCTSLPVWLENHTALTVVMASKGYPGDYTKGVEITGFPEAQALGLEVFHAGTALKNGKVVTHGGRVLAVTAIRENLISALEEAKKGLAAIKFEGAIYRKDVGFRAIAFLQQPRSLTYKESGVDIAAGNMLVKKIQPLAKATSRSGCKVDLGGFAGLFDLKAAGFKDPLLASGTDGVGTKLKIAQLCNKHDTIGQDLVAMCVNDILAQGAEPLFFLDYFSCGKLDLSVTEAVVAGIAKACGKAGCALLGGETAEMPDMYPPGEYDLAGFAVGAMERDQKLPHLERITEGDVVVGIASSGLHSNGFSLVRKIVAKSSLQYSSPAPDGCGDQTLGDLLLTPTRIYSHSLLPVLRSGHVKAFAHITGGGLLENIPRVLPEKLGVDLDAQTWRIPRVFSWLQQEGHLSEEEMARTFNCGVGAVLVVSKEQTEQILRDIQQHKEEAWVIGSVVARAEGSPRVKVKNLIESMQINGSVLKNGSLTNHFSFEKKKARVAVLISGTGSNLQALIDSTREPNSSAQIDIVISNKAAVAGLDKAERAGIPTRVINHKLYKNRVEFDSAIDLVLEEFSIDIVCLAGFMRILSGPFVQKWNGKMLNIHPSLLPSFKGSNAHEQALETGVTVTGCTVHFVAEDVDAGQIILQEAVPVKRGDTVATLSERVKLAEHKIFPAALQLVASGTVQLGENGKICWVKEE

SMILES	IC50 [1] [nM]	IC50 (R2 [2]) [nM]	IC50 [3] [nM]	IC50 [4] [nM]	IC50 (R2 [5]) [nM]	IC50 (KB [6]) [nM]	IC50 (KB [7]) [nM]	IC50 (IGROV-1 [8]) [nM]	IC50 (IGROV-1 [9]) [nM]	IC50 (R2 [10]) [nM]	IC50 (KB [11]) [nM]	IC50 (KB [12]) [nM]	relative binding affinity (RBA) [13]	IC50 [14] [nM]
Nc1nc2[nH]c(CCC#Cc3cc(C(=O)N[C@@H](CCC(=O)O)C(=O)O)cs3)cc2c(=O)[nH]1	> 1000	> 1000	8.26	> 1000	> 1000	> 1000	> 1000	> 1000	> 1000	> 1000				
Nc1nc2[nH]c(CCCCc3ccsc3C(=O)N[C@@H](CCC(=O)O)C(=O)O)cc2c(=O)[nH]1	> 1000	> 1000	> 1000	> 1000	> 1000	267	> 1000			> 1000				
Nc1nc2[nH]c(CCCc3ccc(C(=O)N[C@@H](CCC(=O)O)C(=O)O)s3)cc2c(=O)[nH]1	101			> 1000			> 1000		> 1000	288				
Nc1nc2[nH]c(CCC#Cc3cscc3C(=O)N[C@@H](CCC(=O)O)C(=O)O)cc2c(=O)[nH]1	> 1000	> 1000	> 1000	> 1000	> 1000	> 1000	> 1000			> 1000				
Nc1nc2[nH]c(CCCCc3ccc(C(=O)N[C@@H](CCC(=O)O)C(=O)O)s3)cc2c(=O)[nH]1	> 1000	> 1000		> 1000			> 1000		> 1000	> 1000	0.2	2.2	> 1	3.46
Nc1nc2[nH]c(CCCCc3sccc3C(=O)N[C@@H](CCC(=O)O)C(=O)O)cc2c(=O)[nH]1	> 1000	> 1000	> 1000	> 1000	> 1000	171	> 1000			> 1000				
Nc1nc2[nH]c(CCC#Cc3csc(C(=O)N[C@@H](CCC(=O)O)C(=O)O)c3)cc2c(=O)[nH]1	> 1000	> 1000	13.5	> 1000	> 1000	> 1000	> 1000	> 1000	> 1000	> 1000				
